# Efflux pump inh – inhibitors of Candida efflux pumps in yeast, primary screen, S. cerevisiae, Nile Red, multiplex | S. cerevisiae Candida pump triplex | inhibition, % at 10 µM | 330,000 compounds, 0.44% hits | AID 485275, 2010;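 active = plate passing quality check with inhibition over a set limit, or well fluorescence over plate mean plus 4 SD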;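 note: Nile Red retained in pooled yeast measured as flow cytometry median fluorescence; 0% = buffer negative control and 100% = Enniatin B positive control; higher means more Nile Red kept so more efflux inhibition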
# T cruzi repl – inhibitors of intracellular T. cruzi growth, primary screen, luminescence, NIH3T3 host cells. AID 1885, 2009. 300,000 compounds, 1.4% hits. inhibition, % (no concentration beside the values). T. cruzi beta-gal in NIH3T3, 90 h;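 active = mean inhibition across valid replicates above about 55%, limit read from the data; inconclusive = mean below that limit but half or more replicates reach it; inactive = mean below it, under half of replicates reach it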;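 note: signal also drops with host cell toxicity which is not excluded here; 0% = plate median of DMSO wells and 100% = zero luminescence signal; higher percent means less beta-gal luminescence so fewer parasites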
#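 Incubation – ≥90 h infection period, 3 h prior cell attachment · System – NIH/3T3 fibroblasts plus reporter T. cruzi · Doses – compound pinned at 50 nL/well, DMSO · Read-out basis – percent inhibition of parasite-derived β-gal signal · Signal – luminescent β-galactosidase signal after 60 min lysis · Also added – 5000 T. cruzi trypomastigotes/well · Medium – Low-serum DMEM with 2% FBS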
# WT yeast gro inh – growth inhibition of WT strain, primary screen, mitochondrial fusion inhibitor project, WT and mutant strains, chemical genetic; mitochondrial fusion phenotypic screen; inhibition, % at 10 µM; 190,000 compounds, 2.1% hits; in the data active = inhibition above about 58%; tested in S. cerevisiae
# CSC inhib – cancer stem cell viability inhibitors, primary screen, luminescence; cancer stem cell-like cells viability; inhibition, % at 7.5 µM; 300,000 compounds, 1.1% hits; AID 2717, 2010; in the data active = inhibition above about 75%; inconclusive = no clear call, values can overlap the other calls; tested in HMLE shEcad cells
# Beta cell apopt – inhibitors of cytokine-induced beta cell apoptosis, primary screen, luminescence. protection from apoptosis, % (concentration not given with the values). 300,000 compounds, 0.8% hits. INS-1E cytokine-induced death, ATP luminescence, 48 h; percent of positive-control rescue, neutral wells zero. AID 435005, 2010;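 active = Every replicate reaches about 75%, or at least half do and their mean reaches it too, limit read from the data; inconclusive = At least half of replicates reach the limit but their mean does not; inactive = Under half of replicates reach the limit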;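 note: 0% = cytokine-treated negative control wells and 100% = positive control rescue; higher means more ATP so stronger rescue from cytokine killing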
# Mot1-301 SUMO – yeast Mot1-301 growth rescue at high temperature, primary screen, SUMOylation pathway inhibitor project, S. cerevisiae, ATP luminescence, 38.5C. S. cerevisiae Mot1-301 growth rescue; percent above DMSO median, 100 means doubled. growth rescue, % at 18.8 µM. 320,000 compounds, 1% hits. AID 2716, 2010;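 active = every valid replicate shows activation above 250% relative to neutral control wells; inactive = the rest, any valid replicate at or below 250%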;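 note: OY570 slx delta 5 strain wells were the positive control but not used for scaling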
# Active calls of the source: *; ? = inconclusive; / = no result shown. Shown are actives, neighbours in structure and some others; about 4.8% of the full set was active somewhere.
SMILES,Efflux pump inh,T cruzi repl,WT yeast gro inh,CSC inhib,Beta cell apopt,Mot1-301 SUMO
CCCCCOC(=O)CSc1nnc(-c2ccccc2)c(=O)[nH]1,-0.1,-8.6,-0.8,-8.0,-8.4,2.4
Nc1c2c(nc3ccccc13)CSCC2,0.0,54.7*,/,-4.6,/,3.3
CCCCn1c(NC(=O)c2ccccc2Cl)c(C#N)c2nc3ccccc3nc21,0.1,14.8,-6.0,58.9,18.6,-10.8
CCC(C)NC(=O)C(Sc1ccccc1)c1ccccc1 (configuration not stated),-0.1,-21.1,-6.4,12.0,-2.9,61.5
CCCCN(C(=O)C1CCCC1)c1c(N)n(Cc2ccccc2)c(=O)[nH]c1=O,-0.2,/,/,14.0,-3.7,4.1
CCN1CCN(S(=O)(=O)Cc2ccccc2Cl)CC1,0.1,-0.5,/,-12.4,/,-1.0
O=C(CSc1nc2ccccc2[nH]1)Nc1nc(-c2ccc(Br)cc2)cs1,0.2,15.7,-0.2,10.1,10.3,-2.9
C[n+]1c2n(c3ccccc31)N=C(c1cc(C(C)(C)C)c(O)c(C(C)(C)C)c1)CS2,0.3,60.8*,75.6*,-13.7,106.7*,27.4
COc1ccc(Cc2nc3c4c(ncn3n2)Oc2ccc3ccccc3c2C4c2ccc(OC)c(OC)c2)cc1 (configuration not stated),-2.5,57.2*,24.7,13.8,-12.5,8.3
CN(/N=C/c1cc(Cl)cc(Cl)c1O)C(=S)NC(C)(C)C,0.0,-12.2,/,99.6*,14.5,138.2
O=C(COC(=O)C(O)c1ccccc1)NC12CC3CC(CC(C3)C1)C2 (configuration not stated),0.2,-16.2,-3.0,/,2.3,116.1
CC1CCCCC1NC(=O)/C(C#N)=C/c1ccccc1F (configuration not stated),0.0,4.8,72.6*,80.8*,6.3,21.3
Cc1csc(CNC(=O)C2CCC(=O)N(CCCc3ccccc3)C2)n1 (configuration not stated),-0.1,2.8,/,/,/,/
CCc1nccn1S(=O)(=O)c1ccccc1[N+](=O)[O-],0.0,0.3,/,-9.9,-3.8,1.1
CC(C)N(CCn1c(=S)[nH]c2ccccc2c1=O)C(C)C,0.1,24.7,6.0,1.5,-1.2,308.2*
CNC(=S)N/N=C/C1=CCC2CC1C2(C)C (configuration not stated),0.0,27.5,17.5,-16.5,-6.7,-6.3
Cc1cc(NC(=O)C(C)SCC(=O)OCC(=O)N(C)c2ccccc2)no1 (configuration not stated),0.1,-10.3,/,1.5,1.3,-6.2
COc1ccccc1CCC(=O)NNC(=O)c1ccc(Br)cc1,0.1,-6.0,/,0.6,0.5,0.2
O=C(O)c1cc2ncc(CCO)cn2n1,0.4,-29.4,-8.9,10.1,/,453.7
O=C(N/N=C/c1ccccc1O)c1ccc2c(c1)OCO2,-0.2,-0.2,/,29.6,95.4*,1.8
c1ccc(-c2cn(-c3ccccc3)c3ncnc(N4CCCCC4)c23)cc1,0.0,-2.3,55.2,71.4,2.6,-8.6
CCC(=O)N1CCN(c2cc(N3CCN(C)CC3)c(F)cc2[N+](=O)[O-])CC1,0.1,69.0*,9.0,2.7,-7.5,-4.5
O=C(CN1C2=NCCCN2c2ccccc21)c1ccc([N+](=O)[O-])cc1,-0.1,59.4*,1.5,-16.1,58.9,-0.5
Cc1nnc(-c2cnn(C)c2N)n1Cc1cccc(Cl)c1,-0.1,-39.0,-1.4,-1.2,0.3,0.8
CCCC[C@H](CC(=O)c1ccccc1)[C@@H](OC(C)=O)C(=O)Oc1c(C(C)C)cccc1C(C)C,-0.1,/,/,18.6,5.7,-9.5
SMILES,Efflux pump inh,T cruzi repl,WT yeast gro inh,CSC inhib,Beta cell apopt,Mot1-301 SUMO
CC1CN(CCCCOc2ccc(F)cc2)CC(C)O1 (configuration not stated),-0.1,5.5,15.4,-1.5,-4.7,274.1
CCOc1ccc(OCCOCCn2ccnc2)cc1,-0.1,-13.3,/,5.9,1.3,-16.1
CC(=O)Nc1ccc(C2=NNC(=Nc3cccc(S(=O)(=O)N(C)C)c3)SC2)cc1,0.0,1.8,-22.0,37.5,96.3*,-4.8
Cc1cccc(CS(=O)(=O)c2ncc(Cl)c(C(=O)Nc3nnc(C(C)C)s3)n2)c1,0.0,-18.8,/,107.3*,-20.0,-8.1
O=C(NC1CCCCC1)C(c1ccccc1F)N(Cc1ccco1)C(=O)c1ccccn1 (configuration not stated),0.0,17.6,/,-4.2,-0.9,309.6*
CCOc1ccc(C2c3[nH]c4ccccc4c3C[C@H]3C(=O)N(C4CCN(Cc5ccccc5)CC4)CC(=O)N23)cc1OC (some centres not stated),-0.2,37.6,/,-7.2,-3.0,-10.8
COCCOc1ccc(C(F)(F)F)cc1NC(=O)COC(=O)c1cc([N+](=O)[O-])ccc1N1CCOCC1,-0.6,27.5,/,-2.2,5.7,249.0
CC1CCC(C(C)C)C(OC(=O)Cn2c(-c3ccc(Cl)cc3)[n+](C)c3ccccc32)C1 (configuration not stated),0.4,51.6,/,60.8,99.7*,-32.0
COc1ccc(C(=O)/C=C/C(=O)N(CC(=O)NC2CCCCC2)Cc2ccccc2OC)c(O)c1,/,89.1*,1.6,/,/,/
COc1ccc(/C=N/NC(=O)c2cc(C34CC5CC(CC(C5)C3)C4)[nH]n2)cc1O,-0.2,0.4,8.8,96.6*,-4.4,7.9
c1ccc(CCN2CCN(c3ncnc4c3cnn4-c3ccccc3)CC2)cc1,0.2,64.3*,22.2,17.2,3.4,-24.4
CCC(C(=O)NCCCN1CCCCCC1)n1nc(C)c2sc3ccccc3c2c1=O (configuration not stated),-0.1,-18.8,/,8.8,-1.5,-6.8
Cc1cc(C)cc(NS(=O)(=O)c2ccc3c(c2)c(=O)n(C)c(=O)n3C)c1,0.0,1.0,-9.2,101.5*,7.8,-15.8
COc1ccc(N=C2SC(CC(=O)Nc3ccccc3)C(=O)N2CCc2ccccn2)cc1 (configuration not stated),0.2,-7.8,10.4,/,/,356.4*
CCC12CN3CC(CC)(CN(C1)C3c1ccc([N+](=O)[O-])o1)C2=O (configuration not stated),0.2,60.0*,-4.0,-10.9,2.4,-6.9
O=C(COC(=O)c1cc(S(=O)(=O)Nc2ccccc2Cl)ccc1O)Nc1ccc(F)c(F)c1F,0.1,/,/,-10.1,4.5,21.1
O=[N+]([O-])c1cccc(CP(=O)(c2ccccc2)c2ccccc2)c1,0.0,/,/,-2.3,-2.5,5.7
CC1(C)CC(=O)C(C=NCCN2CCN(C(=O)C34CC5CC(CC(C5)C3)C4)CC2)=C(O)C1,0.0,-14.8,/,/,-0.3,-5.4
Cc1[nH]c2ccccc2c1/C=C(\C#N)C(=O)NC1CC1,-0.1,-6.0,/,3.4,-1.0,-8.1
C=C(C)CN(CC)c1nc(N)c2c(N)nc3c(c2c1C#N)CC(=O)N3C12CC3CC(CC(C3)C1)C2,0.0,56.9*,21.1,19.4,55.9,-1.1
CC(=O)N/C(=N\OCc1ccccc1Cl)c1nonc1NC(C)=O,0.0,2.3,-6.7,-27.5,6.4,9.9
